Test results: ChEMBL document CHEMBL3632499, “Synthesis and Antiproliferative Activity Evaluation of the Disulfide-Containing Cyclic Peptide Thiochondrilline C and Derivatives” (J Nat Prod, 2015)
Converted amounts (≈) assume the structure as drawn.

How the values were obtained:
[1] = Antiproliferative activity against human HOP92 cells; type: functional; details: HOP-92, read-out: LC50 (the source's name)
Procedure, shortened: (§1)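 Profiled in the National Cancer Institute 60 cancer cell line screen. Reported GI50 is the concentration giving 50% growth inhibition, TGI the concentration giving total growth inhibition, and LC50 the concentration giving 50% net cell killing. Values are averages ± SEM from two independent determinations.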

[2] = Half life in mouse plasma; type: ADME, cell-free
UACC-257 = test: Antiproliferative activity against human UACC257 cells; type: functional
Procedure, shortened: (§2)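 Run in the National Cancer Institute 60 cancer cell line panel. Read-outs: GI50, the concentration causing 50% growth inhibition; TGI, the concentration causing total growth inhibition; LC50, the concentration causing 50% net cell killing. Values are averages ± SEM from two independent determinations.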

OVCAR-5 = test: Antiproliferative activity against human OVCAR5 cells; type: functional; procedure, shortened: as §1
A549 = test: Antiproliferative activity against human A549/ATCC cells; type: functional; procedure, shortened: as §1
[3] = Apparent permeability of the compound from basolateral to apical side in human Caco2 cells; type: ADME, cell-based; details: Caco-2
MDA-MB-468 = test: Antiproliferative activity against human MDA-MB-468 cells; type: functional; procedure, shortened: as §1
NCI-H23 = test: Antiproliferative activity against human NCI-H23 cells; type: functional; procedure, shortened: as §1
NCI-H226 = test: Antiproliferative activity against human NCI-H226 cells; type: functional; procedure, shortened: as §1
UACC-62 = test: Antiproliferative activity against human UACC62 cells; type: functional; procedure, shortened: as §2
NCI-H322M = test: Antiproliferative activity against human NCI-H322M cells; type: functional; procedure, shortened: as §1
SNB-75 = test: Antiproliferative activity against human SNB75 cells; type: functional; procedure, shortened: as §2
[4] = Half life in mouse liver microsomes; type: ADME
[5] = Antiproliferative activity against human EKVX cells; type: functional; procedure, shortened: as §1
KM12 = test: Antiproliferative activity against human KM12 cells; type: functional; procedure, shortened: as §1
U-251 = test: Antiproliferative activity against human U251 cells; type: functional; procedure, shortened: as §2
[6] = Antiproliferative activity against human Hs 578T cells; type: functional; procedure, shortened: as §1
MDA-MB-435 = test: Antiproliferative activity against human MDA-MB-435 cells; type: functional; procedure, shortened: as §1
IGROV-1 = test: Antiproliferative activity against human IGROV1 cells; type: functional; procedure, shortened: as §1
MCF7 = test: Antiproliferative activity against human MCF7 cells; type: functional; procedure, shortened: as §1
SF-268 = test: Antiproliferative activity against human SF268 cells; type: functional; procedure, shortened: as §1
[7] = Antiproliferative activity against human RXF393 cells; type: functional; procedure, shortened: as §1
HL-60(TB) = test: Antiproliferative activity against human HL-60(TB) cells; type: functional
Procedure, shortened: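 Tested in the NCI 60 human cancer cell line panel. GI50 is the concentration giving 50% growth inhibition; TGI (total growth inhibition) and LC50 (50% net cell killing) were also derived. Values are the mean ± SEM of two independent determinations.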

K562 = test: Antiproliferative activity against human K562 cells; type: functional; procedure, shortened: as §1
ACHN = test: Antiproliferative activity against human ACHN cells; type: functional; procedure, shortened: as §1
CCRF-CEM = test: Antiproliferative activity against human CCRF-CEM cells; type: functional; procedure, shortened: as §1
A498 = test: Antiproliferative activity against human A498 cells; type: functional; procedure, shortened: as §1
DU-145 = test: Antiproliferative activity against human DU145 cells; type: functional; procedure, shortened: as §1
SN12C = test: Antiproliferative activity against human SN12C cells; type: functional; procedure, shortened: as §1
[8] = Apparent permeability of the compound from apical to basolateral side in human Caco2 cells; type: ADME, cell-based; details: Caco-2
SNB-19 = test: Antiproliferative activity against human SNB19 cells; type: functional; procedure, shortened: as §2
SW-620 = test: Antiproliferative activity against human SW620 cells; type: functional; procedure, shortened: as §2
[9] = Aqueous solubility of the compound; type: physicochemical; details: buffer
[10] = Antiproliferative activity against human LOXIMVI cells; type: functional; details: LOX IMVI; procedure, shortened: as §1
Malme-3M = test: Antiproliferative activity against human MALME-3M cells; type: functional; procedure, shortened: as §1
[11] = read-out: LC50 (the source's name)

Question: Which results are given for `C[C@H](NC(=O)[C@@H]1CSSC[C@@H](NC(=O)c2nc3ccccc3cc2O)C(=O)NCC(=O)N1C)c1ccccc1`?
Answer: CC50 [1]: 35.6 µM; half-life [2]: 4.9 h; GI50 (UACC-257): 8.3 µM; TGI (UACC-257): 27.8 µM; CC50 (UACC-257; [11]): > 50 µM; GI50 (OVCAR-5): 5.2 µM; TGI (OVCAR-5): 12.6 µM; CC50 (OVCAR-5; [11]): 29.6 µM; GI50 (A549): 7.1 µM; TGI (A549): 15.7 µM; CC50 (A549; [11]): 35.3 µM; Papp B→A [3]: 0.062 ×10⁻⁶ cm/s; GI50 (MDA-MB-468): 6 µM; TGI (MDA-MB-468): 13.3 µM; CC50 (MDA-MB-468; [11]): 29.8 µM; GI50 (NCI-H23): 5.2 µM; TGI (NCI-H23): 12.6 µM; CC50 (NCI-H23; [11]): 29.7 µM; GI50 (NCI-H226): 8.9 µM; TGI (NCI-H226): 17.4 µM; CC50 (NCI-H226; [11]): 34.2 µM; GI50 (UACC-62): 5.7 µM; TGI (UACC-62): 13.3 µM; CC50 (UACC-62; [11]): 30.2 µM; GI50 (NCI-H322M): 7.1 µM; TGI (NCI-H322M): 20.1 µM; CC50 (NCI-H322M; [11]): > 50 µM; GI50 (SNB-75): 7.7 µM; TGI (SNB-75): > 50 µM; CC50 (SNB-75; [11]): > 50 µM; half-life [4]: 0.45 h; GI50 [5]: 3.8 µM; TGI [5]: 11.8 µM; CC50 [5, 11]: 31.4 µM; GI50 (KM12): 0.6 µM; TGI (KM12): 8.6 µM; CC50 (KM12; [11]): 28.3 µM; GI50 (U-251): 2.5 µM; TGI (U-251): 7.7 µM; CC50 (U-251; [11]): 20.4 µM; GI50 [6]: 11.3 µM; TGI [6]: 34.5 µM; CC50 [6, 11]: > 50 µM; GI50 (MDA-MB-435): 0.8 µM; TGI (MDA-MB-435): 6.6 µM; CC50 (MDA-MB-435; [11]): 22 µM; GI50 (IGROV-1): 4 µM; TGI (IGROV-1): 12.9 µM; CC50 (IGROV-1; [11]): 37.6 µM; GI50 (MCF7): 0.9 µM; TGI (MCF7): 2.6 µM; CC50 (MCF7; [11]): 16.1 µM; GI50 (SF-268): 0.4 µM; TGI (SF-268): 11.1 µM; CC50 (SF-268; [11]): 35.6 µM; GI50 ([7]; RXF 393): 1.3 µM; TGI ([7]; RXF 393): 3.1 µM; CC50 ([7]; RXF 393, read-out: LC50 (the source's name)): 13 µM; GI50 (HL-60(TB)): 1.2 µM; TGI (HL-60(TB)): 5.1 µM; CC50 (HL-60(TB); [11]): 38.8 µM; GI50 (K562): 0.7 µM; TGI (K562): 3.1 µM; CC50 (K562; [11]): > 50 µM; GI50 (ACHN): 4.9 µM; TGI (ACHN): 13 µM; CC50 (ACHN; [11]): 31.5 µM; GI50 (CCRF-CEM): 1.9 µM; TGI (CCRF-CEM): 10.5 µM; CC50 (CCRF-CEM; [11]): > 50 µM; GI50 (A498): 15 µM; TGI (A498): 33.5 µM; CC50 (A498; [11]): > 50 µM; GI50 (DU-145): 5.8 µM; TGI (DU-145): 12.7 µM; CC50 (DU-145; [11]): 27.7 µM; GI50 (SN12C): 5.6 µM; TGI (SN12C): 14.1 µM; CC50 (SN12C; [11]): 35.4 µM; Papp A→B [8]: 0.011 ×10⁻⁶ cm/s; GI50 (SNB-19): 7.3 µM; TGI (SNB-19): 19.5 µM; CC50 (SNB-19; [11]): > 50 µM; GI50 (SW-620): 1.9 µM; TGI (SW-620): 6.3 µM; CC50 (SW-620; [11]): 33.2 µM; solubility [9]: 4.5 µg/mL (≈ 7.93 µM); GI50 [10]: 0.7 µM; TGI [10]: 1.5 µM; CC50 [10, 11]: 3.6 µM; GI50 (Malme-3M): 6.1 µM; TGI (Malme-3M): 14 µM; CC50 (Malme-3M; [11]): 32.3 µM
